Data: ChEMBL document CHEMBL4265950, “Discovery of furyl/thienyl β-carboline derivatives as potent and selective PDE5 inhibitors with excellent vasorelaxant effect” (Eur J Med Chem, 2018)

Key:
[1] = molecular target: T1, cGMP-specific 3',5'-cyclic phosphodiesterase (Homo sapiens, UniProt O76074); assay: Inhibition of full length recombinant human N-terminal GST-tagged PDE5A1 expressed in baculovirus infected sf9 cells using FAM-cyclic-3',5-GMP as substrate after 1 hr by fluorescence polarization assay
[2] = molecular target: T1, cGMP-specific 3',5'-cyclic phosphodiesterase; assay: Inhibition of full length recombinant human N-terminal GST-tagged PDE5A1 expressed in baculovirus infected sf9 cells at 100 nM using FAM-cyclic-3',5-GMP as substrate after 1 hr by fluorescence polarization assay relative to control
Outline: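 Single-point test at 100 nM, reported as percent inhibition. Human PDE5 at 15 ng/mL with 100 nM FAM-cGMP in MOPS pH 7.5 buffer (MgCl2, EDTA, BSA, DTT), 1% DMSO final, 60 min at 25 °C. Binding agent added for 1 h, then fluorescence polarization read at […] nm.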

[3] = molecular target: Dual specificity calcium/calmodulin-dependent 3',5'-cyclic nucleotide phosphodiesterase 1A (Homo sapiens, UniProt P54750); assay: Inhibition of full length recombinant human N-terminal GST-tagged PDE1A expressed in baculovirus infected sf9 cells using FAM-cyclic-3',5-AMP as substrate after 1 hr by fluorescence polarization assay
Sequence of Dual specificity calcium/calmodulin-dependent 3',5'-cyclic nucleotide phosphodiesterase 1A (P54750 whole entry, canonical isoform): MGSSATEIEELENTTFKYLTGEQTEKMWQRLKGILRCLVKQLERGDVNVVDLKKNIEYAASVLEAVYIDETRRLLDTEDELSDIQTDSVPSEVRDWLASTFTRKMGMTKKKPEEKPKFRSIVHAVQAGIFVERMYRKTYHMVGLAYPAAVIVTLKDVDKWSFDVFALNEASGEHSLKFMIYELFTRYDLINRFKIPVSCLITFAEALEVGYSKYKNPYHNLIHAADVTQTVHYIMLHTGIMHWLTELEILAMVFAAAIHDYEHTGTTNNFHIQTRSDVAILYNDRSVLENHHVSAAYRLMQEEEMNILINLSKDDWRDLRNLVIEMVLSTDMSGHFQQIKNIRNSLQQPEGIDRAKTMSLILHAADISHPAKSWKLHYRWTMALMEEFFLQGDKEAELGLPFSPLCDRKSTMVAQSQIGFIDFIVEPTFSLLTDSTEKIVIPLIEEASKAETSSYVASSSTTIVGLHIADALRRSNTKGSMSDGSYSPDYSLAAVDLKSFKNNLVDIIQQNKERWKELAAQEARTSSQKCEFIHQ
Outline: (§1)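 Fluorescence polarization assay run at 25 °C for 60 min in 40 mM MOPS pH 7.5, 0.5 mM EDTA, 15 mM MgCl2, 0.15 mg/mL BSA, 1 mM DTT, 0.05% ProClin 200. Contained 15 ng/mL PDE isoform and 100 nM FAM-cGMP or FAM-cAMP according to isoform, with 1% DMSO final. Binding agent added for 1 h at 25 °C; read at […] nm. IC50 from normalized nonlinear dose-response fit.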

[4] = molecular target: cGMP-dependent 3',5'-cyclic phosphodiesterase (Homo sapiens, UniProt O00408); assay: Inhibition of recombinant human N-terminal FLAG-tagged PDE2A (2 to 941 residues) expressed in baculovirus infected sf9 cells using FAM-cyclic-3',5-AMP as substrate after 1 hr by fluorescence polarization assay; outline: as §1
Sequence of cGMP-dependent 3',5'-cyclic phosphodiesterase (O00408 whole entry, the tested form may be a part): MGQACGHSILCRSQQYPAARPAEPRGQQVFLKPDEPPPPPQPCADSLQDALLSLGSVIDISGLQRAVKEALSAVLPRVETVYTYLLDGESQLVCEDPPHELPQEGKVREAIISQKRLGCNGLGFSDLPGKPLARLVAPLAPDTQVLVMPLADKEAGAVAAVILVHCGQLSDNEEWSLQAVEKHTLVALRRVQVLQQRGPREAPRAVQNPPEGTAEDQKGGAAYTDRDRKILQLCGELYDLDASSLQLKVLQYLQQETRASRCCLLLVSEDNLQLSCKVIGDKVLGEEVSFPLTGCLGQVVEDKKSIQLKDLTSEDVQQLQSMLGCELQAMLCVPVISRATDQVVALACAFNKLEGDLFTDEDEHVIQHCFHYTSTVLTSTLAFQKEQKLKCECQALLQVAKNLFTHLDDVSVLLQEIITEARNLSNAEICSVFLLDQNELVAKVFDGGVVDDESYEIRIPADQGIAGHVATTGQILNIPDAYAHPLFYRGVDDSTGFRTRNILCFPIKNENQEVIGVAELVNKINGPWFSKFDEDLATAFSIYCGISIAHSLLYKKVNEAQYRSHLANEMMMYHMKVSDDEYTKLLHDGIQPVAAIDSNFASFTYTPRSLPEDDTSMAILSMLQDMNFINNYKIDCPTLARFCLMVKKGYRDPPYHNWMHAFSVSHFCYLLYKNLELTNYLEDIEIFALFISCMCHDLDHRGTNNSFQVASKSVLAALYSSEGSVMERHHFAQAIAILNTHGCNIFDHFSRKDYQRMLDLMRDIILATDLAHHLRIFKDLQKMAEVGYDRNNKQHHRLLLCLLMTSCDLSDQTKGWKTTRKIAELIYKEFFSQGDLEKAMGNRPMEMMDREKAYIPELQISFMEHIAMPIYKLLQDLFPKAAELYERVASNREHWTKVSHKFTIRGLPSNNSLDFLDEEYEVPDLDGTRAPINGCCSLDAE

[5] = molecular target: cGMP-inhibited 3',5'-cyclic phosphodiesterase 3B (Homo sapiens, UniProt Q13370); assay: Inhibition of recombinant human N-terminal GST-tagged PDE3B (592 to end residues) expressed in baculovirus infected sf9 cells using FAM-cyclic-3',5-AMP as substrate after 1 hr by fluorescence polarization assay; outline: as §1
Sequence of cGMP-inhibited 3',5'-cyclic phosphodiesterase 3B (Q13370 whole entry): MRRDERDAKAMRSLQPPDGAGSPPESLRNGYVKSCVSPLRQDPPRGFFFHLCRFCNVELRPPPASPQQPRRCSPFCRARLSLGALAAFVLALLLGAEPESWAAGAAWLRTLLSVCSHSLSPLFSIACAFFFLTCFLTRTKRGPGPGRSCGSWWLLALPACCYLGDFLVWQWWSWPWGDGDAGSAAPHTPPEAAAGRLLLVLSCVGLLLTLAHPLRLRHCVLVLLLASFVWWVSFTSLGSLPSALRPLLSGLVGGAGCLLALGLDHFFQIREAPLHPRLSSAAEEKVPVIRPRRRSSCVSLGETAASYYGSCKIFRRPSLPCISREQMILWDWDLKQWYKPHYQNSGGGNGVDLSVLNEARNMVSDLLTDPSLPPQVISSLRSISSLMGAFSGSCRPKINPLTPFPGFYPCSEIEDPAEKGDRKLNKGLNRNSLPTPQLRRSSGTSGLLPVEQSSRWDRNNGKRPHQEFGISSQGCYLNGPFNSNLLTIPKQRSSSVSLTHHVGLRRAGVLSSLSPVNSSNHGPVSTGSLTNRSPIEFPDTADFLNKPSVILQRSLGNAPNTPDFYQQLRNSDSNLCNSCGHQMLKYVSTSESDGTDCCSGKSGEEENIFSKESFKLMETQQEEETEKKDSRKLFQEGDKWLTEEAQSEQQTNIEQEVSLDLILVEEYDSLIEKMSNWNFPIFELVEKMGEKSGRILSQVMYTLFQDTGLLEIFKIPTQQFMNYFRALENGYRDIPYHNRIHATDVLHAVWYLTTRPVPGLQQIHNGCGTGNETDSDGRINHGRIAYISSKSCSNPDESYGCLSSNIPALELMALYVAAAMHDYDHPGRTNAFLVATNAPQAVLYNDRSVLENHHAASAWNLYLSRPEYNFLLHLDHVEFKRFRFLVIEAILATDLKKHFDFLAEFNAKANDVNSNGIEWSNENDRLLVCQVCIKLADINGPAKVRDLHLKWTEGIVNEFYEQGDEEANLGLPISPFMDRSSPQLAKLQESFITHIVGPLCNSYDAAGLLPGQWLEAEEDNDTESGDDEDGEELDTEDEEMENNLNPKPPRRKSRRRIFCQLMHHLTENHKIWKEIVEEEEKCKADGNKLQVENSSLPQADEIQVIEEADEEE

[6] = molecular target: 3',5'-cyclic-AMP phosphodiesterase 4A (Homo sapiens, UniProt P27815); assay: Inhibition of full length recombinant human N-terminal GST-tagged PDE4A1A expressed in baculovirus infected sf9 cells using FAM-cyclic-3',5-AMP as substrate after 1 hr by fluorescence polarization assay
[7] = molecular target: Cone cGMP-specific 3',5'-cyclic phosphodiesterase subunit alpha' (Homo sapiens, UniProt P51160); assay: Inhibition of full length recombinant human N-terminal GST-tagged PDE6C expressed in baculovirus infected sf9 cells using […] as substrate after 1 hr by fluorescence polarization assay
Sequence of Cone cGMP-specific 3',5'-cyclic phosphodiesterase subunit alpha' (P51160 whole entry): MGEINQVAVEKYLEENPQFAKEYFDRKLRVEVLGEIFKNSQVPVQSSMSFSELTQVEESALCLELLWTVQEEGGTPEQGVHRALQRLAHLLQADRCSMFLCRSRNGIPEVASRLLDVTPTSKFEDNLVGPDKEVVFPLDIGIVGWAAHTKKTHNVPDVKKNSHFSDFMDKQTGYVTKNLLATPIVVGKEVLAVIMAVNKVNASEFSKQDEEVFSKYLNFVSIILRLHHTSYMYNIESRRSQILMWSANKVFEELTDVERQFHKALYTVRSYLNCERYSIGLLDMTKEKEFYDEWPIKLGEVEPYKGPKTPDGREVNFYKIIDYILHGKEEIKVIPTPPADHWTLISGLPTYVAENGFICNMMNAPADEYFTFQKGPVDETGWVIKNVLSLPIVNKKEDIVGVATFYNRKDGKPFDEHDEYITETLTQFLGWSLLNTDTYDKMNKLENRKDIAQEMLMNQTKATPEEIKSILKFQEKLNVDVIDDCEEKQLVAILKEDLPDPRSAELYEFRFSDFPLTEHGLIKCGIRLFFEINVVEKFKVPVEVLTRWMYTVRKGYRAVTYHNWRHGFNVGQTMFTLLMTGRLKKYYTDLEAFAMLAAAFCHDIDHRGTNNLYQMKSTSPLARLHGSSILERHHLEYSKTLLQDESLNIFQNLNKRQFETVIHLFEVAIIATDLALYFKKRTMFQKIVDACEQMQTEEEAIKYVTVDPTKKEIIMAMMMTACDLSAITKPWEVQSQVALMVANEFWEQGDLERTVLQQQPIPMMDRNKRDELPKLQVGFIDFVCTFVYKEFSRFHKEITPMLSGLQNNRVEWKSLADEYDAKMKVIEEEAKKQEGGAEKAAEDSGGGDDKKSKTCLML

Homo sapiens [8] = organism: Homo sapiens; assay: Selectivity index, ratio of IC50 for inhibition of full length recombinant human N-terminal GST-tagged PDE6C expressed in baculovirus infected sf9 cells to IC50 for inhibition of full length recombinant human N-terminal GST-tagged PDE5A1 expressed in baculovirus infected sf9 cells
[9] = molecular target: Dual 3',5'-cyclic-AMP and -GMP phosphodiesterase 11A (Homo sapiens, UniProt Q9HCR9); assay: Inhibition of full length recombinant human N-terminal GST-tagged PDE11A4 expressed in baculovirus infected sf9 cells using FAM-cyclic-3',5-AMP as substrate after 1 hr by fluorescence polarization assay
Sequence of Dual 3',5'-cyclic-AMP and -GMP phosphodiesterase 11A (Q9HCR9 whole entry): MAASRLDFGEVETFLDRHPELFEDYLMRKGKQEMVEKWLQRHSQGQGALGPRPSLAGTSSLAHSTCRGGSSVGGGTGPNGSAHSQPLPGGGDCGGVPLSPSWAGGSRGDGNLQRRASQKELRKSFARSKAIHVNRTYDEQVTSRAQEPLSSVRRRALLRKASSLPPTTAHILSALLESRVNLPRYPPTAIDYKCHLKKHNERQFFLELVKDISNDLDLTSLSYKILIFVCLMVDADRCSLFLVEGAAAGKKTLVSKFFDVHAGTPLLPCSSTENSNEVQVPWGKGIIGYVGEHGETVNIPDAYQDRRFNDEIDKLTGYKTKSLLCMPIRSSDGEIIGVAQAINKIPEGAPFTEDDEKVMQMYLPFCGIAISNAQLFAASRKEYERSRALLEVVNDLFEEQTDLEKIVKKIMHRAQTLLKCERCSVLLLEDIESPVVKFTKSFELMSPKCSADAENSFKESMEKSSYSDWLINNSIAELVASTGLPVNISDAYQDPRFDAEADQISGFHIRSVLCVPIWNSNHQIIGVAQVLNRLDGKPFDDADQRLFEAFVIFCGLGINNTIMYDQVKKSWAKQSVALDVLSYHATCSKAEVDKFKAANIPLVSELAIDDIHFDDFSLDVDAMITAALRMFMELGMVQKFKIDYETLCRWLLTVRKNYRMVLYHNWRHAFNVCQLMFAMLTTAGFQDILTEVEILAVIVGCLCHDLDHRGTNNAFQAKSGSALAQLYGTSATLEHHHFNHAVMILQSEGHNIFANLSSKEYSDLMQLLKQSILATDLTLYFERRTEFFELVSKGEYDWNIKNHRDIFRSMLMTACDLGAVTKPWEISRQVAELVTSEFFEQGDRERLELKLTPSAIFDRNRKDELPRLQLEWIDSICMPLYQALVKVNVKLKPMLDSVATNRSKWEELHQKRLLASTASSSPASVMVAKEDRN

Homo sapiens [10] = organism: Homo sapiens; assay: Selectivity index, ratio of IC50 for inhibition of full length recombinant human N-terminal GST-tagged PDE11A4 expressed in baculovirus infected sf9 cells to IC50 for inhibition of full length recombinant human N-terminal GST-tagged PDE5A1 expressed in baculovirus infected sf9 cells
[11] = molecular target: cGMP-specific 3',5'-cyclic phosphodiesterase (Rattus norvegicus) (UniProt O54735); assay: (§2) Inhibition of PDE5 in Wistar rat mesentric arteries assessed as inhibition of phenylephrine-induced contraction by measuring increase in acetylcholine-induced vasorelaxation by pressure myographic method
Outline: (§3)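 Third-order rat mesenteric arteries (110–150 µm), 3–4 mm unbranched segments, cannulated in PSS (pH 7.4, 95% O2/5% CO2). Equilibrated 35 min while pressure was stepped 10→60 mmHg. Checked with 120 mM KCl and acetylcholine, then constricted with 20 µM phenylephrine (norepinephrine in text) and given compounds cumulatively. Ca²⁺-free PSS set maximal dilation. Outer diameter recorded as % relaxation; EC50 from normalized nonlinear fit.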

[12] = molecular target: cGMP-specific 3',5'-cyclic phosphodiesterase (Rattus norvegicus, UniProt O54735); assay: as §2; outline: as §3
[13] = molecular target: T1, cGMP-specific 3',5'-cyclic phosphodiesterase; assay: Inhibition of PDE5 (unknown origin)
[14] = Stability of the compound in PDE5 enzyme assay condition at 100 uM by HPLC analysis; assay type: ADME

SMILES | IC50 [1] | inhibition [2] | IC50 [3] | IC50 [4] | IC50 [5] | IC50 [6] | IC50 [7] | Ratio IC50 (Homo sapiens [8]) | IC50 [9] | Ratio IC50 (Homo sapiens [10]) | further results
CN1CC(=O)N2[C@H](c3sccc3Br)c3[nH]c4ccccc4c3C[C@@H]2C1=O | 80.2 nM | 67.2% |  |  |  |  |  |  |  |  | 
CCN1C(=O)[C@@H]2Cc3c([nH]c4ccccc34)[C@@H](c3sccc3C)N2C1=O | 21.4 nM | 76.1% | > 20000 nM | > 20000 nM | > 20000 nM | > 10000 nM | 13 nM | 0.6 | 155 nM | 7 | 
CCc1ccc(C2c3[nH]c4ccccc4c3CCN2C(=O)/C=C/c2ccc(C(=O)O)cc2)s1 (centres undefined) | 235 nM | 47.4% |  |  |  |  |  |  |  |  | 
CCc1ccc([C@H]2c3[nH]c4ccccc4c3C[C@@H]3C(=O)N(CC)C(=O)N23)o1 | 27.6 nM | 83.6% | > 20000 nM | > 20000 nM | > 20000 nM | > 10000 nM | 10 nM | 0.4 | 802 nM | 29 | 
CCc1ccc([C@@H]2c3[nH]c4ccccc4c3C[C@@H]3C(=O)N(CC)C(=O)N23)s1 | 7.02 nM | 91.4% | > 20000 nM | > 20000 nM | > 20000 nM | > 10000 nM | > 1000 nM | > 142 | 169 nM | 24 | percent relaxation [11]: Dose-dependent effect; EC50 [12]: 103 nM
COc1ccc(CN=c2[nH]c(N3CCC[C@H]3CO)ncc2C(=O)NCc2ncccn2)cc1Cl |  |  |  |  |  |  |  |  |  |  | Ki [13]: 5 nM
CCCCCN1C(=O)[C@@H]2Cc3c([nH]c4ccccc34)[C@@H](c3ccc(Br)s3)N2C1=O |  |  |  |  |  |  |  |  |  |  | IC50 [13]: 170 nM
CCc1ccc(C2c3[nH]c4ccccc4c3C(=O)CN2c2ncc(-c3ccc(OC)c(OC)c3)cn2)s1 (centres undefined) | 39.7 nM | 69.4% |  |  |  |  | 253 nM | 6 | 153 nM | 4 | 
CCNC(=O)c1cc2c([nH]c3ccccc32)c(-c2ccc(CC)s2)n1 | 227 nM | 47.8% |  |  |  |  |  |  |  |  | Stability [14]: Stable
COc1ccc(-c2cnc(N3CC(=O)c4c([nH]c5ccccc45)C3c3ccc4c(c3)OCO4)nc2)cc1OC (racemic) |  |  |  |  |  |  |  |  |  |  | Ki [13]: 8 nM
Cc1ccc([C@@H]2c3[nH]c4ccccc4c3C[C@@H]3C(=O)N(C)CC(=O)N23)o1 | 36.9 nM | 89.5% |  |  |  |  |  |  |  |  | 
CCc1ccc(C2c3[nH]c4ccccc4c3CCN2c2ncc(-c3ccc(OC)c(OC)c3)cn2)o1 (centres undefined) | 177 nM | 47.6% |  |  |  |  |  |  |  |  | 
CCc1ccc([C@@H]2c3[nH]c4ccccc4c3C[C@@H]3C(=O)N(CC)C(=O)N23)o1 | 8.44 nM | 85.8% | > 20000 nM | > 20000 nM | > 20000 nM | > 10000 nM | > 1000 nM | > 118 | 99 nM | 12 | percent relaxation [11]: Dose-dependent effect; EC50 [12]: 225 nM
CCCCN1C(=O)[C@H]2Cc3c([nH]c4ccccc34)[C@@H](c3ccc(CC)s3)N2C1=O | 36.4 nM | 76.2% | > 20000 nM | > 20000 nM | > 20000 nM | > 10000 nM | > 1000 nM | > 27 | 386 nM | 10 | 
CCc1ccc([C@H]2c3[nH]c4ccccc4c3C[C@H]3C(=O)N(C)CC(=O)N23)s1 | 19.9 nM | 86.7% | > 20000 nM | > 20000 nM | > 20000 nM | > 10000 nM | > 1000 nM | > 50 | > 1000 nM | > 50 | 
CCc1ccc([C@H]2c3[nH]c4ccccc4c3C[C@H]3C(=O)N(C)CC(=O)N23)o1 | 56.4 nM | 69% |  |  |  |  |  |  |  |  | 
c1ccc(CNc2ncnc3sc4c(c23)CCCCC4)cc1 |  |  |  |  |  |  |  |  |  |  | IC50 [13]: 190 nM

SMILES | IC50 [1] | inhibition [2] | IC50 [3] | IC50 [4] | IC50 [5] | IC50 [6] | IC50 [7] | Ratio IC50 (Homo sapiens [8]) | IC50 [9] | Ratio IC50 (Homo sapiens [10]) | further results
CCc1ccc(C2c3[nH]c4ccccc4c3CCN2c2ccc(-c3ccccn3)cn2)s1 (centres undefined) |  |  |  |  |  |  |  |  |  |  | IC50 [13]: 86 nM
CCc1ccc([C@H]2c3[nH]c4ccccc4c3C[C@H]3C(=O)N(CC)C(=O)N23)o1 | 81.2 nM | 62.2% |  |  |  |  |  |  |  |  | 
Cc1ccc([C@@H]2c3[nH]c4ccccc4c3C[C@@H]3C(=O)N(C)CC(=O)N23)s1 | 8.68 nM | 96% | > 20000 nM | > 20000 nM | > 20000 nM | > 10000 nM | > 1000 nM | > 115 | 173 nM | 20 | percent relaxation [11]: Dose-dependent effect; EC50 [12]: 71 nM
CN1CC(=O)N2[C@H](c3ccc(Br)s3)c3[nH]c4ccccc4c3C[C@@H]2C1=O | 7.2 nM | 99.2% | > 20000 nM | > 20000 nM | > 20000 nM | > 10000 nM | 136 nM | 19 | 219 nM | 30 | percent relaxation [11]: Dose-dependent effect; EC50 [12]: 55 nM
CCCCN1C(=O)[C@@H]2Cc3c([nH]c4ccccc34)[C@@H](c3ccc(CC)s3)N2C1=O | 30.3 nM | 79.4% | > 20000 nM | > 20000 nM | > 20000 nM | > 10000 nM | 107 nM | 4 | > 1000 nM | > 33 | 
CCc1ccc([C@H]2c3[nH]c4ccccc4c3C[C@H]3C(=O)N(CC)C(=O)N23)s1 | 383 nM | 44.1% |  |  |  |  |  |  |  |  | 
CCc1ccc([C@@H]2c3[nH]c4ccccc4c3C[C@H]3C(=O)N(C)CC(=O)N23)s1 | 61 nM | 72.7% |  |  |  |  |  |  |  |  | 
Cc1ccsc1[C@@H]1c2[nH]c3ccccc3c2C[C@@H]2C(=O)N(C)CC(=O)N12 | 50.2 nM | 66.7% |  |  |  |  |  |  |  |  | 
Cc1ccsc1[C@H]1c2[nH]c3ccccc3c2C[C@@H]2C(=O)N(C)CC(=O)N12 | 97.5 nM | 57.4% |  |  |  |  |  |  |  |  | 
CCc1ccc(C2c3[nH]c4ccccc4c3C(=O)CN2c2ncc(-c3ccc(OC)c(OC)c3)cn2)o1 (centres undefined) | 52.5 nM | 73.3% |  |  |  |  | 288 nM | 5 | 634 nM | 12 | Stability [14]: Stable
CCN1C(=O)[C@@H]2Cc3c([nH]c4ccccc34)[C@@H](c3ccc(C)o3)N2C1=O | 10.5 nM | 85.4% | > 20000 nM | > 20000 nM | > 20000 nM | > 10000 nM | 62 nM | 6 | 4 nM | 0.4 | percent relaxation [11]: Dose-dependent effect; EC50 [12]: 191 nM
CC(C)(C)Oc1ccc(Cc2[nH]c(-c3ccco3)c3c(=O)c4ccccc4oc23)cc1 |  |  |  |  |  |  |  |  |  |  | IC50 [13]: 240 nM
CCN1C(=O)[C@@H]2Cc3c([nH]c4ccccc34)[C@@H](c3ccc(Br)s3)N2C1=O |  |  |  |  |  |  |  |  |  |  | IC50 [13]: 160 nM
CCc1ccc([C@H]2c3[nH]c4ccccc4c3C[C@@H]3C(=O)N(CC)C(=O)N23)s1 | 155 nM | 45.8% |  |  |  |  |  |  |  |  | 
CCc1ccc(C(=O)c2[nH]c3ccccc3c2CCNc2ccc(-c3ccccn3)cn2)s1 |  | 25.2% |  |  |  |  |  |  |  |  | Stability [14]: Stable
CCNC(=O)N1[C@H](c2ccc(CC)o2)c2[nH]c3ccccc3c2C[C@@H]1C(=O)OC |  | 46.1% |  |  |  |  |  |  |  |  | Stability [14]: Stable
